Screening data deposited in PubChem BioAssay by several laboratories.
VIM-2 inhibitor: blocks Pseudomonas aeruginosa VIM-2 metallo-beta-lactamase; purified VIM-2, nitrocefin hydrolysis, epi-absorbance fluorescence; inhibition, % at 5.6 µM; hit rate 0.89% among 290,000; AID 1527;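 active means inhibition above the mean of all tested compounds plus 3 SD, cutoff set per screening run, cut at about 7.5% in these data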;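 further: red hydrolysis product quenches plate fluorescence so inhibitors raise well fluorescence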
eIF4H inh: inhibitors of RNA binding by human eIF4H; inhibition, % at 35 µM; hit rate 0.94% among 290,000; AID 2012; eIF4H fluorescence polarization binding assay; Q15056;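 further: calls also rest on retests at 20 µM and on dose response follow-up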
IMP-1 inh: inhibitors of Pseudomonas aeruginosa IMP-1 metallo-beta-lactamase | hit rate 0.45% among 290,000 | inhibition, % at 5.6 µM | purified IMP-1, nitrocefin hydrolysis, epi-absorbance fluorescence | AID 1556;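 active means inhibition above the mean plus 3 SD of all compounds in the same screening run, cut at about 4.5% in these data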
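Assay system: purified IMP-1; Quantity: IMP-1 0.2 nM before substrate addition; Medium: HEPES buffer pH 7.1 with ZnSO4 and Brij 35; Incubation: 15 min enzyme–compound preincubation, then 25 min nitrocefin reaction, 25 °C; Signal: fluorescence quenching readout, ex 480/em 530 nm; Controls: DMSO with and without IMP-1; Repeats: singlicate testing.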
PABP polyA inh: blocks human PABP binding to poly(A) RNA; P11940; fluorescence polarization; calls only at 35 µM; hit rate 1% among 290,000;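 further: calls also rest on retests at 20 µM and on dose response follow-up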
Target sequence (P11940 whole entry, looked up): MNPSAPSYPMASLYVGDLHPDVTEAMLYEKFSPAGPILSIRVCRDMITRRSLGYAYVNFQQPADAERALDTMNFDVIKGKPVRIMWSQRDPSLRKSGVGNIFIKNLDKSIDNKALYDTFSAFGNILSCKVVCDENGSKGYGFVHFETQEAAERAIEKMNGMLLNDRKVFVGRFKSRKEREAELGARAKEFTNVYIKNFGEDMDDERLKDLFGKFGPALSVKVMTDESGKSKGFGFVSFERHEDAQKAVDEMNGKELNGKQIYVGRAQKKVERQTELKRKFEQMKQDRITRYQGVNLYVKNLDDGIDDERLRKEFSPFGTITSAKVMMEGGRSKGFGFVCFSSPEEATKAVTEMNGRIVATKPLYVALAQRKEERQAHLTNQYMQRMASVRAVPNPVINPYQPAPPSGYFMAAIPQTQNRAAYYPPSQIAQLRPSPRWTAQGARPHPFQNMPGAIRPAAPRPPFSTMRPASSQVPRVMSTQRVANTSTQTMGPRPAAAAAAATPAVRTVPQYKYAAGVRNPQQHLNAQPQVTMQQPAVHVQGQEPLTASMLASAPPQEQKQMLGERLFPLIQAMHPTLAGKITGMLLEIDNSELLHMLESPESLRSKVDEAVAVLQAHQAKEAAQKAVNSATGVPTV
MLLE-PAM2 inh: inhibitors of microRNA-mediated deadenylation, human PABP1 MLLE binding; GST-MLLE / FITC-PAM2 fluorescence polarization; inhibition, % at 20 µM; hit rate 0.36% among 360,000; in the data active means inhibition above about 35%, passing the limit was not always enough
A number is an active result; i = inactive; ? = inconclusive; nt = no result given; + = active, no number; ! = a repeat was not active. An excerpt weighted towards active compounds, which were near 2.2% of everything screened. Unless noted, how the calls were made is not given here.

SMILES	VIM-2 inhibitor	eIF4H inh	IMP-1 inh	PABP polyA inh	MLLE-PAM2 inh
O=C(NC1=NCCS1)c1ccccc1	i	i	i	i	i
N#CCSc1nc2cc(C(=O)N3CCCC3)ccc2c(=O)n1Cc1ccccc1	i	i	i	i	i
CC(=NCCCn1ccnc1)C1=C(O)c2ccccc2C1=O	12	i	i	i	i
CCC(C)[C@H](NC(=O)C1CC(=O)N(c2ccc3c(c2)OCO3)C1)C(=O)NC1CCCCC1 (stereo partly specified)	i	?	i	?	49
COC(=O)c1ccccc1NC(=O)CC(=O)Nc1ccccc1C(=O)OC	i	i	i	i	i
Cc1ccc(C(O)c2ncc(-c3cccc(C(F)(F)F)c3)[nH]2)cc1F (stereo unspecified)	nt	nt	nt	nt	i
O=C(c1cccc(S(=O)(=O)Nc2cccc(C(F)(F)F)c2)c1)N1CCCCC1	i	i	i	i	i
C1CCN(C2CCN(c3nc4nonc4nc3N3CCSCC3)CC2)C1	i	i	i	i	i
O=C(c1cc(F)c(F)cc1Cl)N1CCN(CCc2ccccc2)CC1	i	i	i	i	i
O=C(O)c1cccc(N2C(=O)C=CC2=O)c1	nt	nt	nt	nt	i
Cc1cccc(COc2ncnc3nc[nH]c23)c1	i	i	i	i	i
Cc1ccccc1CN1CCN(Cc2cc(=O)c3ccccc3[nH]2)CC1CCO (stereo unspecified)	i	i	8.3	i	i
Cc1ccc2c(CN3CCN(CCO)CC3)cc(=O)oc2c1C	9.9	i	i	i	i
O=C(O)c1ccc(COc2ccc3c4c(c(=O)oc3c2)CCC4)o1	8.5	i	i	i	i
COc1ccc(/C=N/NC(=O)c2nn(-c3ccc(Cl)cc3)c(=O)c3c(N)scc23)cc1	i	i	i	i	i
COc1cccc(CN2CCNC(=O)C2CC(=O)NCc2cn3ccccc3n2)c1OC (stereo unspecified)	i	86	i	+	i
COc1cccc(CN2CCC(C(=O)N3CCN(c4ccccc4F)CC3)CC2)c1	i	61	i	i	i
O=C(c1ccco1)N1CCN(C(=O)c2cc(-c3ccccn3)nc3ccc(Cl)cc23)CC1	i	100	i	i	i
COc1ccc(Cl)cc1S(=O)(=O)NCc1nc2nc(C)cc(C)n2n1	i	i	i	i	i
O=c1cc(-c2ccc(O)cc2)oc2cc(O)c(C3OC(CO)C(O)C(O)C3O)c(O)c12 (stereo unspecified)	i	67	i	+	i
Cc1ccc(OCc2csc(N)n2)cc1	i	i	i	i	i
CCOC(=O)Cc1csc(NC(=S)NC(=O)c2ccccc2)n1	i	i	i	i	i
Cn1c(=O)c2c(ncn2CC(=O)N/N=C/C=C/c2ccco2)n(C)c1=O	i	99	i	+	i
O=C(NC(=S)Nc1cccc(O)c1)c1cncc(Br)c1	nt	nt	nt	nt	42
CCCCn1c(NC(=O)c2ccco2)c(S(=O)(=O)c2ccc(C)cc2)c2nc3ccccc3nc21	i	i	i	i	i
SMILES	VIM-2 inhibitor	eIF4H inh	IMP-1 inh	PABP polyA inh	MLLE-PAM2 inh
S=C(NC1CCCCC1)N1CCn2cccc2C1c1ccncc1 (stereo unspecified)	i	70	i	+	i
COC(=O)c1c(NC(=O)c2ccccc2)sc2c1CC(C)(C)NC2(C)C	i	i	i	i	i
COc1cc(C2C(C#N)=C(N)N(N(C)C)C3=C2C(=O)CC(C)(C)C3)ccc1O (stereo unspecified)	i	i	i	i	i
COc1cc(/C=C/C(=O)OCC(=O)N(C)Cc2ccccc2)ccc1O	nt	nt	nt	nt	i
N#Cc1c(SCC(=O)Nc2nccs2)sc2c(O)cc(=O)[nH]c12	i	68	i	+	i
O=C(NC(=S)Nc1ccc(S(=O)(=O)N2CCCC2)cc1)C1CC1	i	i	i	+	i
CCCc1n(CC(O)COCC2CC=CCC2)c2ccccc2[n+]1C (stereo unspecified)	i	i	i	+	i
O=C(OCCN1CCOCC1)c1cccnc1	i	i	8.4!	i	i
Cc1ccc(/C=C(\C#N)c2nn(-c3ccccc3)c(N)c2C#N)cc1	i	i	i	i	i
Cc1ccc(C)n1-c1nccc(-c2ccco2)n1	i	54	i	+	i
COc1ccc(NC(=S)Nc2cccc3cnccc23)cc1	i	i	i	+	i
C=C1CSc2nc(=O)c3c4c(sc3n21)CCC4	nt	i	nt	i	i
COc1ccc(NC(=O)Nc2sc(NS(=O)(=O)c3ccccc3)nc2C)cc1	i	i	i	i	40
Cc1sc2ccc3sccc3c2[n+]1C	i	i	i	+	i
N#Cc1c(N)sc(=S)c2c1CCCC2	i	?	i	?	48
Cc1cc2nnc(SCCCCN3C(=O)c4ccccc4C3=O)n2c2ccccc12	i	i	i	i	nt
COc1cc(/C=N/N2C(=O)CSC2=S)ccc1O	i	i	i	i	i
CCOC(=O)Cc1csc(NC(=O)/C=C/c2cccc(Br)c2)n1	i	+	i	+	i
Cc1nc2nc(SCC(=O)NCCCN3CCCC(C)C3)nn2c(C)c1Cc1ccccc1Cl (stereo unspecified)	i	nt	i	nt	i
CCn1c(COc2cccc3cccnc23)nnc1SC(F)F	i	i	i	i	i
COc1ccc(C(=O)NC(=S)Nc2ccc3c4c(cccc24)CC3)cc1OC	i	12	i	+	i
CCNCCNC(=O)c1c(O)c2cccc3c2n(c1=O)CCC3	8.5	i	i	i	i
Cc1cc2cc(CNC(=O)c3ccc(C)c([N+](=O)[O-])c3)ccc2[nH]1	i	i	i	i	43
O=c1nc(/C=C/c2ccc(-c3ccc(F)cc3)o2)cc(C(F)(F)F)[nH]1	i	i	i	+	nt
CC(O/N=C\c1ccccc1O)C(=O)Nc1ccccc1C(=O)N1CCOCC1 (stereo unspecified)	i	i	i	i	i
SMILES	VIM-2 inhibitor	eIF4H inh	IMP-1 inh	PABP polyA inh	MLLE-PAM2 inh
CCOC(=O)Cc1csc(NC(=S)NC(=O)c2ccccc2Br)n1	i	i	i	i	39
Cc1ccc(C=Nc2cccnc2N)cc1	i	i	4.8	i	i
COCCN(CCOC)Cc1c(O)ccc2c1O/C(=C\c1ccco1)C2=O	i	91	i	+	i
CCn1cnc2c1c(=O)n(CC(=O)NCc1ccccc1)c(=O)n2Cc1ccccc1	i	i	i	i	i
COc1ccc(CNC(=O)C(OC(C)=O)c2ccccn2)cc1 (stereo unspecified)	i	i	5.8	i	i
O=C(CSc1cn[nH]n1)Nc1nc2ccccc2s1	i	i	i	i	i
CC(C)(C)OC(=O)NC(Cc1ccccc1)C(=O)N1CCC(C(=O)NCC(=O)Nc2ccc(F)cc2)CC1 (stereo unspecified)	i	?	i	?	38
Cc1ccc2c(c1)C(=O)c1c(C(=O)O)cccc1-2	i	i	i	i	i
COc1cc(Nc2c3c(nc4ccccc24)CCCC3)cc(OC)c1OC	i	i	i	i	i
Cc1ccc(-c2ccc(/C=N/n3cnnc3)o2)cc1	i	i	i	i	i
Cc1nc(Sc2ccccc2)c(C#N)c(C)c1[N+](=O)[O-]	8.6	i	i	i	i
